{"source": "the RNAGym collection of RNA variant scans (doi:10.1126/science.aae0568)", "parents": {"B1": {"name": "tRNA (parent)", "chain": "GUUCCGUUGGCGUAAUGGUAACGCGUCUCCCUCCUAAGGAGAAGACUGCGGGUUCGAGUCCCGUACGGAACG"}}, "note": "This sample holds only a part of the variants without activity."}
{"variants_of": "B1", "assay": "yeast fitness relative to wild type (ratio to wild type); higher = fitter; tRNA-Arg(CCU), competitive growth, 37 C, YPD", "procedure,_shortened": "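For this measurement, the tRNA-Arg(CCU) gene was varied by chemical synthesis at a 3% per-site mutation rate across 69 sites, and each variant was placed at the native genomic locus in Saccharomyces cerevisiae. The pooled strains went through a 24-hour competition in YPD at 37°C in six parallel replicates, with amplicons from start and end populations read by 100-nucleotide paired-end sequencing. Darwinian fitness relative to wild type followed from the change in each genotype's frequency. Genotypes needed ≥ 100 starting reads, and estimates < 0.5 were set to 0.5.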"}
{"variant": "GUUGCGUCGGCGUAAUAGUAACGCGUGUCCCUCCUUAGGAGAAGACUGCGGGUUCGAGUCCGGUACGGAACG", "yeast fitness": 0.607}
{"variant": "GUUGCGUAGGCAUAAUGGUAACGCGUCUCCCUCCUAAGGAGAAGACUACGGGUUCGAGUCCCGUACGGCUCG", "yeast fitness": 0.561}
{"variant": "GUUGCGUAGGCAUGAUGGUAACGCGUCUCCCUCCUAAGGAGAAGACUACGGGUUCGAGUCCCGUACGGCACG", "yeast fitness": "≤ 0.5"}
{"variant": "GUUGCGCUGGCGGAAUGGUAACGCGUCUCCCUCCUAAGGAGAAGACUGCGGGUUCGAGUCCCGUACGGAACG", "yeast fitness": 0.537}
{"variant": "GUUGCGAUGGCGUAAUGGUAAUGCGUCUCCCUCCUAAGGAGAAGACUGCGGGUUCGAGUCCCGUAAGGAACG", "yeast fitness": "≤ 0.5"}
{"variant": "GUUGCGAUAGUGUAAUGGUAACGCGUCUCCCUCCUAAGGAGAAGACUGCGGGUUUGAGUCCCGUACGGAACG", "yeast fitness": "≤ 0.5"}
{"variant": "GUUGCGAUGCCGUAAUGGUCACGCGUCUCCCUCCUAAGGAGAAGACUGCGGGUUCGAGUCCCGUACGGAACG", "yeast fitness": "≤ 0.5"}
{"variant": "GUUGCGGUGGCGUAAUGGUAACGCGUCUCCCUCCUAAGGAGAAGACUGCGGGUUCGAGUACUGUACGCAACG", "yeast fitness": "≤ 0.5"}
{"variant": "GUUGCGUCGGCGUAAUGGUAACGGGUCUCCCUCCUAAGGAGCAGACUGCGGGUUCGAGUCGCGUACGGAACG", "yeast fitness": "≤ 0.5"}
{"variant": "GUUGCGUCGGCGUAGUGGUAACACGUCUCCCUCGUAAGGAGAAGACUGCGGGUUCGAGUCCCGUACAGAACG", "yeast fitness": "≤ 0.5"}
{"variant": "GUUGCGAUGGCGUAAUGGUAACGCGUCUCCCUCCUAAGGAGAAGACUGCGGGUUCGAGACCCGUACGGAACG", "yeast fitness": 0.621}
{"variant": "GUUGCGUCGGCGUAAUGGUAACGCAUCUCCCUCCUAAGGAGUAGACUGCGGGUUCGAGUCCCGUACGGAUCG", "yeast fitness": "≤ 0.5"}
{"variant": "GUUGCGGUGGCCUAAUGGUUACGCGUCUCCCACCUAAGGAGAAGACUGCGGGUUCGAGUCCCGUACGGAACG", "yeast fitness": "≤ 0.5"}
{"variant": "GUUGCGUUGGCGUAAUGGUAACGCGUCUCCCUCCUAAGGAGAAGACUGCGGCUUCGCGUCCCCUACGGAACG", "yeast fitness": "≤ 0.5"}
{"variant": "GUUGCGUAGGCAUAAUGGUAACGCGUCUCCCUCCUAAGGAGGAAACUGCGGGUUCGAGUCCCGCACGGAACG", "yeast fitness": "≤ 0.5"}
{"variant": "GUUGCGUAGGCGUAAUGCUAACGCGUCUCCCACCUAAGGAGAAGACCGCGGGUUCGAGUCCCGUACGGAACG", "yeast fitness": 0.574}
{"variant": "GUUGCGAUGCCGUAAUGGUCACGCGUCUCCCUCCUAAGGAGAAGACUGCGGGUUCGAGUCCCGUACUGAACG", "yeast fitness": 0.527}
{"variant": "GUUGCGUAGGGGUAAUGGUAACGCGUCUCCCUCCUAAGGAGUAGACUGCGGGUUCGAGUCCCGCACGCAACG", "yeast fitness": "≤ 0.5"}
{"variant": "GUUGCGUCGGCGUAAUGGUAACGCGUCGCCCUCCUAAGGAGAAGACUGAGGGUUCGAGUCCGGUACGGAACG", "yeast fitness": "≤ 0.5"}
{"variant": "GUUGCGGUGGCCUAAUGGUUACGCGUCUCCCUCCUAAGGAGAAGACUGCGGGUUCGAGUCCCGUACGGAACG", "yeast fitness": "≤ 0.5"}
{"variant": "GUUGCGGUGGCGUAAUGGUAACGCGUCUCCCUCAUAAGGAGAAGACUGCGGGUUCGAGUCCCGUACGGAACG", "yeast fitness": "≤ 0.5"}
{"variant": "GUUGCGAUAGUGUAAUGGUAACGCGUCUCGCUCCUAAGGAGAAGACUGCGGGUUCGAGUCCAGUACGGAACG", "yeast fitness": 0.628}
{"variant": "GUUGCGGUAGCGUAAUGGUGAAGCGUCUCCCUCCUAAGGAAAAGACUGCGGGUUCGAGUCCCGUACGGCACG", "yeast fitness": "≤ 0.5"}
{"variant": "GUUGCGAUGGCGUAAUGGCCACGCGUCUCCCUCCUAAGGAGAAGACUGCGGGCUCGAGUCCCGUACGGAACG", "yeast fitness": "≤ 0.5"}
{"variant": "GUUGCGGUGGCCUAAUGGUAACGCGUCUCCCUCCUAAGGAGAAGACUGCGGGUUCGAGUCCCGUACGGAACG", "yeast fitness": "≤ 0.5"}
{"variant": "GUUGCGCUGGUGUAAUGGUAAUGCGUCUCCCUCCGAAGGAGAAGACUGCGGGUUCGAGUCACGUACGGAACG", "yeast fitness": "≤ 0.5"}
{"variant": "GUUGCGGUGGCGUAAUGGUAACGCGUCUCCCUCCUAAGGAGAAGACUGCGGGUUCGAGUCCCGUGCGGAACG", "yeast fitness": 0.622}
{"variant": "GUUGCGUCGGCGUAAAGGUACCGGGUCUCCCUCCUAUGGAGAAGACUGUGGGUUUGAGUCCCGUACGGAACG", "yeast fitness": "≤ 0.5"}
{"variant": "GUUGCGUAGGCAUAAUGGUAAUGCGUCUCCCUCCUAAGGAGAAGACUACGGGUUCGAGUCCCGUACGGCACG", "yeast fitness": 0.522}
{"variant": "GUUGCGGUGGCCUAAUGGUUACGCGUCUCCCUCCUAAGGAGAAGACUGUGGGUAUGAGUCCCGUACGGACCG", "yeast fitness": "≤ 0.5"}
{"variant": "GUUGCGUCGGGGUAAUGGUAACGCGUCUCCCUCCUAAGGAGAAGAUUGCGGGUUCGAGUCCCGUACGGAACG", "yeast fitness": "≤ 0.5"}
{"variant": "GUUGCGUAGGCAUAAUGGUAACGCGUCUCCCUCCGAAGGAGAAGACUGCGGGUUCGAGUCCCGUACGGAACG", "yeast fitness": "≤ 0.5"}
{"variant": "GUUGCGUUGGCGUAAUGGUAACGCGUCUCCCUCCUAAGGAGAAGACUGCCGGUUCGAGUCUCGUACGGAACG", "yeast fitness": 0.52}
{"variant": "GUUGCGUCGGCGUAAUGGUAACGCGUCUCCCUCCUAAGGAGAAGACUGAGGGUUCGAGUCCCGUACGGAACG", "yeast fitness": "≤ 0.5"}
{"variant": "GUUGCGUUGGCGUAAUGGUAACGCGUCUCCCUCCUAAGGAGAAGACUGCGGGUUCGAGUCCCGUACAGAGCG", "yeast fitness": 0.665}
{"variant": "GUUGCGUAGGCGUAAUGGUAAUGCGUCUCCCUCCUAAGGAGAAGAGUGCGGGUUCGAGUCCCAUACGGAACG", "yeast fitness": "≤ 0.5"}
{"variant": "GUUGCGUAGGCGUAAUGCUAACGCGUCUCCCACCUAAGGAGAAGACCGCGGGUCCGAGUCCCGUACGGAACG", "yeast fitness": "≤ 0.5"}
{"variant": "GUUGCGUUGGCGUAAUGGUAACGCGUCUCCCUCCUAAGGAGAAGACUGCGGGUUCGAAUCCCGUACUGCACG", "yeast fitness": 0.542}
